The text below walks through data of ChEMBL document CHEMBL3758120, “Synthesis and Mechanism Studies of 1,3-Benzoazolyl Substituted Pyrrolo[2,3-b]pyrazine Derivatives as Nonintercalative Topoisomerase II Catalytic Inhibitors” (J Med Chem, 2016).

Activity calls are given as the source filed them. The calls are words filed in the database; no cut-off is given here.

One assay has as its system HL-60. The assay can be described thus: Induction of apoptosis in human HL60 cells assessed as early apoptotic cells at 1 uM after 12 hrs by annexin V-FITC/propidium iodide staining-based flow cytometric analysis (reference value: 0.38 to 0.55%). The class given is functional. In a few lines: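 HL-60 cells at 5.0 × 10^5 cells/ml treated for 12 h (0.5–2 μM) or 24 h (0.25–1 μM), washed twice in cold PBS, resuspended in binding buffer, stained with annexin V-FITC and propidium iodide for 15 min in the dark, analysed by flow cytometry within 1 h; quadrants define live, early and late apoptotic cells. Three repeats.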
For orientation: Flow cytometry measures light scatter and fluorescence of single cells or particles in a stream.

Assay [1] concerns the target T1, DNA topoisomerase 2-alpha (Homo sapiens, UniProt P11388). The experiment in a line: Inhibition of purified human topoisomerase 2-mediated relaxation of supercoiled pBR322 DNA at 50 uM incubated for 30 mins in presence of 1 mM ATP by agarose gel electrophoresis. In short, it runs like this: (§1)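 Reactions contained 0.2 μg supercoiled pBR322 in 50 mM Tris-HCl pH 8.0, 150 mM NaCl, 10 mM MgCl2, 0.5 mM DTT, 30 μg/ml BSA, normally 2 mM ATP (1, 2 or 4 mM in ATP-competition runs). Started with 1 U human Topo II, 30 min at 37 °C, stopped with sarcosyl buffer, run on 1% agarose 1.5 h at 75 V, gel-stained and imaged under UV.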

For assay [2], the target named is T1, DNA topoisomerase 2-alpha. To be noted: HL-60, 5 uM.
Another assay relates to Calf thymus DNA. The assay can be described thus: Binding affinity to calf thymus DNA by UV-visible spectrophotometric analysis. The class given is nucleic-acid assay. Particulars: Bos taurus. In a few lines:
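Compound fixed at 5 μM in DPBS pH 7.4 with 1% DMSO, titrated with CT-DNA (0–25 μM; concentration from A260, ε 13 200 M(bp)⁻¹cm⁻¹; A260/280 1.8–1.9). After 20 min equilibration at room temperature, absorption spectra recorded over 300–500 nm.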

In the next assay the test system is Escherichia coli. The assay can be described thus: Binding affinity to Escherichia coli pBR322 DNA assessed as intercalation of pBR322 DNA at 0.1 to 100 uM by fluorescence based ethidium bromide displacement assay. In a few lines:
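Increasing concentrations added to 20 nM pBR322 plasmid with 2.5 μM ethidium bromide in 10 mM HEPES pH 7.9, 100 mM KCl, 5 mM MgCl2, 0.1 mM EDTA. Fluorescence emission spectra recorded (excitation 510 nm, emission max 595 nm) at each concentration; mAMSA used as intercalating reference.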

Assay [3] deals with T1, DNA topoisomerase 2-alpha. The assay can be described thus: Inhibition of purified human topoisomerase 2-mediated relaxation of supercoiled pBR322 DNA at 50 uM incubated for 30 mins in presence of 4 mM ATP by agarose gel electrophoresis. In short, it runs like this: as §1
Assay [4] concerns the target T1, DNA topoisomerase 2-alpha. Particulars: HL-60, 5 uM. This is another data set of the same source.
In assay [5] the target is T1, DNA topoisomerase 2-alpha. The experiment in a line: Inhibition of purified human topoisomerase 2-mediated relaxation of supercoiled pBR322 DNA at 20 uM incubated for 30 mins by agarose gel electrophoresis. In short, it runs like this: as §1

T1 sequence (P11388 whole entry): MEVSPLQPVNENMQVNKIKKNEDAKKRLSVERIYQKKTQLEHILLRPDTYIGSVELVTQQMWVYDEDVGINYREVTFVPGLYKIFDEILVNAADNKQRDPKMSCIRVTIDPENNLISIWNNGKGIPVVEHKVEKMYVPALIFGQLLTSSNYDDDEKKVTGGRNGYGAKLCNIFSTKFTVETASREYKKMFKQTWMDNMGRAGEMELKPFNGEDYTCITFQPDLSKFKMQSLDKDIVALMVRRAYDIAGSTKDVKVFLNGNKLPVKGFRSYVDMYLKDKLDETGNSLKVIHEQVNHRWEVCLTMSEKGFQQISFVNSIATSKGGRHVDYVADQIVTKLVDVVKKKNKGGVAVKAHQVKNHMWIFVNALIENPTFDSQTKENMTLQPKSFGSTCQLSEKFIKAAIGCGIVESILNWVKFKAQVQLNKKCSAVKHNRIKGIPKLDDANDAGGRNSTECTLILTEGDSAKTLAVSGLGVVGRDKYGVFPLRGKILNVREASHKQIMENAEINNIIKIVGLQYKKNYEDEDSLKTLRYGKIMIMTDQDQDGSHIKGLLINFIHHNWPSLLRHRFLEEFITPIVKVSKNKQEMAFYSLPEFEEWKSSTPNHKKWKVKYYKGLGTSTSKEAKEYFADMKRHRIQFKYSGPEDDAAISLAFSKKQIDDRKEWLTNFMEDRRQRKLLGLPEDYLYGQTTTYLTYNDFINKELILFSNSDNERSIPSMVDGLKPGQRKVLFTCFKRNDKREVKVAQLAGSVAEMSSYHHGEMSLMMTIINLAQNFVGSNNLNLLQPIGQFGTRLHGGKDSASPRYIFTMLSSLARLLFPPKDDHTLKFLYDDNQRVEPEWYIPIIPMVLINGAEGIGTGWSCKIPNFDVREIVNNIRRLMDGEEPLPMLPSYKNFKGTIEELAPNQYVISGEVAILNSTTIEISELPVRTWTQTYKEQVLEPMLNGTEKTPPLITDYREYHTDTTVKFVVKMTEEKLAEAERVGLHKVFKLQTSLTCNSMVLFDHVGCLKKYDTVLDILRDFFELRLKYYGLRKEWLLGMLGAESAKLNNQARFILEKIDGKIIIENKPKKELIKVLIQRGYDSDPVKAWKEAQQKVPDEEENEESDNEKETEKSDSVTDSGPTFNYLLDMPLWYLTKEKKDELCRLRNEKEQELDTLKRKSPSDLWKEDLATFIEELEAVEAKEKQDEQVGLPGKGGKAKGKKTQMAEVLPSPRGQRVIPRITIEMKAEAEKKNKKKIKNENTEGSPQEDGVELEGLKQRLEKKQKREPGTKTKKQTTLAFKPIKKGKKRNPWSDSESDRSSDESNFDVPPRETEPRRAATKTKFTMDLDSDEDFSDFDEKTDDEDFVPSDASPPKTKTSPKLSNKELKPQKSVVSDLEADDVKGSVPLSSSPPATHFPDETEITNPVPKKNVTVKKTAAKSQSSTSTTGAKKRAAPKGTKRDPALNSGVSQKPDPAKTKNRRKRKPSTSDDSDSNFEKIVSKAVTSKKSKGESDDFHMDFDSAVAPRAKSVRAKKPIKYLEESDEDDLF

Regarding `CN(C)CCCCn1c(N)c(-c2nc3ccccc3[nH]2)c2nc(C#N)c(C#N)nc21`, the Activity in the assay on HL-60 was 0.82%. Besides, the concentration for half-maximal inhibition (IC50) in assay [1] was determined as 0.9 µM; in assay [3], 16.5 µM. Also, the inhibition result (in assay [2]; with Escherichia coli) was “inactive” in each case. For the same compound, the Kb with Calf thymus DNA is 2.8 ×10⁵ /M. For the same compound, the inhibition entry in assay [4] and in assay [5] was “Active” each time.

For `CCN(CC)CCCCn1c(N)c(-c2nc3ccccc3[nH]2)c2nc(C#N)c(C#N)nc21`, in the assay on HL-60, the Activity came out at 1.39%. Also, the inhibition entry in assay [5] is “Active”.

For orientation: IC50 means the concentration that gives 50% inhibition.
